The text below walks through data of ChEMBL document CHEMBL4706701, “Synthesis and biological activity of selenopsammaplin A and its analogues as antitumor agents with DOT1L inhibitory activity” (Bioorg Med Chem, 2021).

Active and inactive are the calls of the source. The calls are words filed in the database; no cut-off is given here.

The test system of assay [1] is MDA-MB-231. Briefly: Down regulation of ZEB1 mRNA expression in human MDA-MB-231 cells at 50 to 200 nM measured after 24 hrs by RT-PCR analysis. The settings on record: dose 50-200 nM. It counts as functional, cell-based.
The test system of assay [2] is MDA-MB-231. Kind of assay: Antitumor activity against human MDA-MB-231 cells xenografted in BALB/c nu mouse assessed as tumor growth inhibition at 15 mg/kg, ip administered thrice per week for 38 days by caliper method relative to control. It counts as functional. The settings on record: MDA-MB-231, ip, 912 h, time 38 day, read-out: TGI. In a few lines: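 Female BALB/c-nu mice (5–6 wk) given 1 × 10⁷ luciferase-expressing MDA-MB-231 cells in 50:50 DMEM/Matrigel into the fourth fat pad; randomized after 10 days (six per group). Dosed ip in EtOH/Cremophor/saline (5:5:90) three times weekly for 38 days. Tumor L, W, H measured by caliper, volume = LWH/2; body weight weekly; tumors excised and weighed at termination.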
A general note: In xenograft studies the graft and the host belong to different species.

With `O=C(NCC[Se][Se]CCNC(=O)/C(Cc1ccccc1)=N/O)/C(Cc1ccccc1)=N/O`, the result in the assay with MDA-MB-231 [1] was Active. In addition, in the assay on MDA-MB-231 [2], the inhibition in vivo at 15 mg/kg was found to be 55.1%.
